In PMC11223199 (ACS Omega, 2024):

Key:
DeHa4 = assay: fluoride ion probe, Lineweaver-Burk; assay type: biochemical, Delftia acidovorans; settings: pH 7, PBS, 37 °C, 28 h
In short: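 Cobalt-affinity-purified enzyme from E. coli BL21 DE3 (pET15b), 250 μg in 0.5 mL with MFA (0.4–3 mM) or DFA (10–120 mM), 28 h, 250 rpm. Samples diluted in low-level TISAB and water, then read by fluoride electrode against NaF calibration (0–20 μM, second-order polynomial fit). Product equals fluoride for MFA and half of fluoride for DFA. Velocity is product per hour. 4–6 independent runs.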

DeHa2 = target: T1, DeHa2 (Delftia acidovorans, UniProt Q7DI63); assay: fluoride ion probe, Lineweaver-Burk; assay type: biochemical; settings: pH 7, PBS, 37 °C, 28 h
T1 sequence (Q7DI63 1-224): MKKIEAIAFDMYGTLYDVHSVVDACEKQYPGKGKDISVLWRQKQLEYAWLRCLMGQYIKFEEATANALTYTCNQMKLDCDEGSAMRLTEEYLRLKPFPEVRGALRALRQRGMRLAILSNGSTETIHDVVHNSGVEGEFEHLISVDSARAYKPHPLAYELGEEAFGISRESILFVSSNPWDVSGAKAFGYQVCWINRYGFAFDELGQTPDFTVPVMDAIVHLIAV

| Compound | Km (DeHa4) [mM] | Km (DeHa2) [mM] |
| --- | --- | --- |
| O=C(O)C(F)F [DFA, difluoroacetate] | 39 ± 2.36 |  |
| O=C(O)CF [MFA, monofluoroacetate] | 2.19 ± 0.37 | 5.47 ± 1.54 |
